Data published in ChEMBL document CHEMBL2062496, “Identification of a sirtuin 3 inhibitor that displays selectivity over sirtuin 1 and 2” (Eur J Med Chem, 2012).
Active and inactive are the calls of the source. The rule behind the calls is not given here.

Experiments:
[1] = biological target: T1, NAD-dependent protein deacetylase sirtuin-1 (Homo sapiens) (UniProt Q96EB6); test: Inhibition of human SIRT1 assessed as enzyme activity using Fluor-de-Lys as substrate at 1 mM by fluorometry; set-up: scale not given: the % may be the effect or the level left
T1 sequence (whole entry): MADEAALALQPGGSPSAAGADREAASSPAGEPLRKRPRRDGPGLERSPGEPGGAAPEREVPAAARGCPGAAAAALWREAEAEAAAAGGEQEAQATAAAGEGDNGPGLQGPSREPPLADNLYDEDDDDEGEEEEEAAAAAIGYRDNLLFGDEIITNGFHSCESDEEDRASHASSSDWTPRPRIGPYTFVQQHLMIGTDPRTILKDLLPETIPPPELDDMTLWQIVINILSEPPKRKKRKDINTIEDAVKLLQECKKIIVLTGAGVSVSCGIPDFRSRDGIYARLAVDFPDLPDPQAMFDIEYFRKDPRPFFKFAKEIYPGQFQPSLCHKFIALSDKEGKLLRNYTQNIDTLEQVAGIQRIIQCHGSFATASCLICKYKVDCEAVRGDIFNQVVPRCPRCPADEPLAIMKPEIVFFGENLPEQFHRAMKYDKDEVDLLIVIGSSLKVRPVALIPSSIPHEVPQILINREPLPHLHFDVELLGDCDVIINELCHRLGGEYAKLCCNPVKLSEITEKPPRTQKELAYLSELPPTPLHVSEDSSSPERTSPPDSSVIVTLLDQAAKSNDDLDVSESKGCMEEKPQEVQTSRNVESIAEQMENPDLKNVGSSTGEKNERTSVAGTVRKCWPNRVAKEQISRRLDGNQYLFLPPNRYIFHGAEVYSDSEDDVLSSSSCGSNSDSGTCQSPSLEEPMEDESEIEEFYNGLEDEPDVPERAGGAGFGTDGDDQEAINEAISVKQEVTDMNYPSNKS
In short: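 Commercial Fluor-de-Lys kit, substrate human p53 379–382 peptide (Arg-His-Lys-Lys(Ac)). Human Sirt1 or Sirt2 was incubated with substrate, NAD+ and compound at 1 mM, also tested at 100 µM. Fluorescence scales with Lys382 deacetylation. Activity is expressed relative to control, mean ± S.E.M. of 3–4 replicates.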

[2] = tested on: SK-MEL-28; test: Reduction in ATP level in human SK-MEL-28 cells at 100 uM maintained in Locke's solution after 24 hrs by luciferase-based assay in absence of GF and glucose; assay type: functional, cell-based
In short: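 SK-MEL-28 cells were grown 24 h in Locke's saline lacking glucose and serum, with or without 100 µM compound; antimycin was the positive control. Cellular ATP was released with a somatic-cell releasing reagent, then luciferase/luciferin assay mix was added and bioluminescence read. Mean ± S.E.M. of 10–14 replicates from 3 separate experiments.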

[3] = tested on: SK-MEL-28; test: Increase in superoxide level in human SK-MEL-28 cells maintained in medium containing GF and glucose at 100 uM after 24 hrs by DHE-based fluorescence ssay; assay type: functional, cell-based
In short: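 Cells (SK-MEL-28) were kept 24 h in growth medium (DMEM + 10% serum) with or without 100 µM compound; antimycin was the positive control. They were labelled at 37 °C with DHE (10 µmol/L, 1% DMSO) in Locke's containing 5 mmol/L pyruvate for 40 min, stopped on ice and trypsinized. Flow-cytometric MFI of 10,000 cells, corrected for unlabelled autofluorescence; 3–4 separate experiments.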

[4] = tested on: HL-60(TB); test: Growth inhibition of human HL-60(TB) cells assessed as cell growth at 10 uM after 48 hrs by MTT assay; assay type: functional; details: HL-60, 48 h, read-out: GI
[5] = tested on: HeLa; test: Cytotoxicity against human HeLa cells assessed as cell death after 48 hrs
[6] = tested on: OVCAR-4; test: Growth of human OVCAR4 cells assessed as cell growth at 10 uM after 48 hrs by MTT assay; details: OVCAR-4, 48 h
[7] = tested on: EKVX; test: Growth inhibition of human EKVX cells assessed as cell growth at 10 uM after 48 hrs by MTT assay; values are per cent of control
[8] = tested on: KM12; test: Growth inhibition of human KM12 cells assessed as cell growth at 10 uM after 48 hrs by MTT assay; values are per cent of control; details: KM12, 48 h
[9] = tested on: MCF7; test: Growth inhibition of human MCF7 cells assessed as cell growth at 10 uM after 48 hrs by MTT assay; values are per cent of control; details: MCF7, 48 h
[10] = tested on: SF-295; test: Growth inhibition of human SF295 cells assessed as cell growth at 10 uM after 48 hrs by MTT assay; values are per cent of control; details: SF-295, 48 h
[11] = tested on: CAKI-1; test: Growth inhibition of human Caki1 cells assessed as cell growth at 10 uM after 48 hrs by MTT assay; values are per cent of control; details: CAKI-1, 48 h
[12] = tested on: HCT-116; test: Growth inhibition of human HCT116 cells assessed as cell growth at 10 uM after 48 hrs by MTT assay; values are per cent of control; details: HCT-116, 48 h
[13] = tested on: OVCAR-8; test: Growth inhibition of human OVCAR8 cells assessed as cell growth at 10 uM after 48 hrs by MTT assay; values are per cent of control; details: OVCAR-8, 48 h
[14] = tested on: NCI-H23; test: Growth inhibition of human NCI-H23 cells assessed as cell growth at 10 uM after 48 hrs by MTT assay; values are per cent of control; details: NCI-H23, 48 h
[15] = tested on: COLO 205; test: Growth inhibition of human COLO205 cells assessed as cell growth at 10 uM after 48 hrs by MTT assay; values are per cent of control; details: COLO 205, 48 h
[16] = tested on: LOX IMVI; test: Growth inhibition of human LOXIMVI cells assessed as cell growth at 10 uM after 48 hrs by MTT assay; values are per cent of control
[17] = tested on: UACC-257; test: Growth inhibition of human UACC257 cells assessed as cell growth at 10 uM after 48 hrs by MTT assay; values are per cent of control; details: UACC-257, 48 h
[18] = tested on: RPMI-8226; test: Growth inhibition of human RPMI8226 cells assessed as cell growth at 10 uM after 48 hrs by MTT assay; values are per cent of control; details: RPMI-8226, 48 h
[19] = tested on: SK-MEL-28; test: Growth inhibition of human SK-MEL-28 cells assessed as cell growth at 10 uM after 48 hrs by MTT assay; values are per cent of control; details: SK-MEL-28, 48 h

## c1cncc(-c2cnn[nH]2)c1
[1]
  Activity: 88%
[2]
  Activity: Active
[3]
  Activity: Active
[4]
  inhibition of growth at 10 µM: 92.9%
[5]
  IC50: 4.7 µM
[6]
  growth, % of control at 10 µM: 47.4%
[7]
  growth, % of control at 10 µM: 76.4%
[8]
  growth, % of control at 10 µM: 116%
[9]
  growth, % of control at 10 µM: 117%
[10]
  growth, % of control at 10 µM: 107%
[11]
  growth, % of control at 10 µM: 95.1%
[12]
  growth, % of control at 10 µM: 82.4%
[13]
  growth, % of control at 10 µM: 49.8%
[14]
  growth, % of control at 10 µM: 89.6%
[15]
  growth, % of control at 10 µM: 23.8%
[16]
  growth, % of control at 10 µM: 102%
[17]
  growth, % of control at 10 µM: 90.3%
[18]
  growth, % of control at 10 µM: 66.9%
[19]
  growth, % of control at 10 µM: 106%
